# Bioassay records deposited in PubChem BioAssay by several laboratories.
# Most compounds without a hit are left out; they make up all but 2.6% or so of the library.
# MT stabilizer: microtubule stabilization, imaging screen | HeLa tubulin immunostaining HCS, 24 h; share of cells brighter than vehicle mean+2SD | % tubulin-high responders, % at 10 µM | hit rate 0.83% among 200,000 | AID 2205;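 active = plate Z-score above 3 for both tubulin-high and condensed-nucleus cell shares, with cell loss under 80%, at 10 µM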;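 also: anti alpha tubulin signal scored within the nucleus-defined area of each cell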
# NPY1 pot ag: human NPY-Y1 potentiation or agonism, primary screen; P25929; NPY-Y1 expressing cells, potentiator/agonist activation; activation, % at 3.6 µM; hit rate 0.37% among 220,000; AID 1304; in the data active = activation above about 33%, passing the limit was not always enough;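 also: cells stimulated with NPY at EC10 then isoproterenol at EC100; 0% = low agonist plus stimulus and 100% = saturating agonist plus stimulus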
# Target sequence (P25929 whole entry, looked up): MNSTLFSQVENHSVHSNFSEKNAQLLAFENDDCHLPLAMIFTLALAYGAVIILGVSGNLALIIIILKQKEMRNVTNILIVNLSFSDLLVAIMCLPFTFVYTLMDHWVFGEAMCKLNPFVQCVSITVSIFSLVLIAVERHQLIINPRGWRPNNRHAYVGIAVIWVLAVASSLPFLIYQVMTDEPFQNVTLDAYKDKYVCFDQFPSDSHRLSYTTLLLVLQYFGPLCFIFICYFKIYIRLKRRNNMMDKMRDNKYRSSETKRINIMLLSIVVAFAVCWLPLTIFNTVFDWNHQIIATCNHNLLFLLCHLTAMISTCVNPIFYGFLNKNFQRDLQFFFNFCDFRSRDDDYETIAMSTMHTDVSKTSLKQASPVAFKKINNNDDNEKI
# NPY-Y2 PAM-ag: potentiators or agonists of human neuropeptide Y receptor Y2 | P49146 | cells expressing NPY-Y2, potentiator/agonist read-out | activation, % at 3.6 µM | hit rate 0.45% among 220,000; in the data active = activation above about 27%;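 also: cells stimulated with NPY near EC25 plus isoproterenol at EC100; 0% = vehicle plus submaximal agonist and 100% = vehicle plus saturating agonist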
# NPY Y1 blocker: NPY-Y1 (human) receptor antagonism; P25929; HEK293-CNG Y1 cells, membrane potential fluorescence; NPY at EC95, then isoproterenol; hit rate 1% among 200,000; inhibition, % at 3.6 µM;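 active = inhibition above the campaign mean inhibition of all tested compounds plus 3 SD, cut at about 20% in these data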;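 also: 0% = DMSO wells given NPY plus isoproterenol and 100% = isoproterenol alone without NPY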
#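 Test system – HEK293 Y1/CNG channel cell line · Also added – NPY agonist 25 nM, then isoproterenol 1 µM plus Ro 20-1724 25 µM · Compound dosing – one concentration, 3.6 µM, in 0.4% DMSO · Schedule – compound incubation 1 h at room temperature, readout 45 min post-stimulation · Technique – fluorescence, membrane potential probe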
# b-catenin transl: modulators of beta-catenin nuclear translocation. HeLa beta-catenin nuclear translocation, immunofluorescence imaging. AID 1665. nuclear translocation activity, % at 5 µM. hit rate 0.3% among 190,000;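 active = nuclear translocation activity above 50% at 5 µM, with a well cell count of 50 or more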;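 also: per-cell ratio of nuclear to cytoplasmic median beta-catenin stain intensity; plate controls were DMSO negative control for no effect and GSK-3 inhibitor IX positive control for full effect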
#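 System: HeLa cells, endogenous beta-catenin; compound dosing: 5 µM primary single dose, 0.1% DMSO, 0.02–20 µM confirmation series; incubation: 24 h compound exposure at 37°C, 5% CO2; signal: beta-catenin immunofluorescence imaging with DAPI; evaluation: % activation, nuclear-to-cytoplasmic median beta-catenin signal ratio per cell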
# NPY-Y2 antag: antagonists of human neuropeptide Y receptor Y2. inhibition, % at 2.7 µM. hit rate 0.99% among 140,000. NPY-Y2 expressing cells, antagonist mode. AID 793; in the data active = inhibition above about 17%;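 also: 0% = vehicle with agonist challenge and 100% = reference antagonist with challenge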
# Numbers without * were called inactive; . = no result shown.
SMILES,MT stabilizer,NPY1 pot ag,NPY-Y2 PAM-ag,NPY Y1 blocker,b-catenin transl,NPY-Y2 antag
Cc1sc(-n2c(C)cc(/C=C3\SC(=S)NC3=O)c2C)c(C#N)c1C,18,21,-7,-2,80*,3
Cc1c(C(=O)OCC2CCCO2)[nH]c2c1C(=O)CC(c1ccco1)C2 (centres undefined),40*,9,10,-2,89*,2
Cc1cccn2c(Nc3ccccc3)c(-c3ccccn3)nc12,3,-21,11,6,-2,.
Cc1noc(/C=C/c2ccco2)c1S(=O)(=O)N1CCC(C(=O)N2CCc3ccccc3C2)CC1,3,-13,-2,-5,3,1
Cc1cccc(OCC(=O)Nc2cccc(-c3nnc(-c4ccccc4)o3)c2)c1C,1,-7,12,-10,-1,3
COc1ccc(Nc2ncnc3c2cnn3-c2ccccc2)cc1OC,4,-8,-1,1,0,10
O=c1cc(N2CCN(c3ccc(F)cc3)CC2)[nH]c(=O)n1C1CCCCC1,27*,9,-2,0,2,4
Cc1ccc(NC(=O)C2CCN(S(=O)(=O)c3ccc(F)cc3)CC2)cc1,2,113*,105*,-2,-3,2
Cc1ccnc(NC(=O)CCC2CCCCC2)c1,4,-8,-10,23*,.,20*
COc1ccc(N2CCc3c(C)nc4c(OC)cc(OC)cc4c32)c(OC)c1,1,-15,-10,44*,.,25*
CCOC(=O)C1=C(N)Oc2cc(O)ccc2C1c1cccc([N+](=O)[O-])c1 (centres undefined),15*,11,4,8,4,.
CN1C(=S)SC(C)(C)C1N(O)C(=O)Nc1ccc(Cl)cc1 (centres undefined),3,-13,3,0,0,.
Nc1ccc2nc(NC(=O)C3CCCCC3)sc2c1,6,5,-12,-1,3,.
Cc1ccc(C)c(NC(=O)COC(=O)CCC(=O)c2cccs2)c1,4,-13,12,1,1,.
CC(C)(CO)NC(=O)C12CC3CC(CC(Br)(C3)C1)C2,.,-1,-12,.,1,.
CCOc1cc(CNc2ccc3c(c2)OCCO3)cc(Br)c1OC,14,3,-7,17,143*,9
Cc1nc2cc(C(=O)N3c4ccccc4CC3C)ccc2s1 (centres undefined),26*,1,-3,0,47,.
CCN(CC(=O)Nc1ccc([N+](=O)[O-])cc1OC)c1ccccc1,4,6,-8,8,1,2
COc1cc(CNCc2ccccn2)ccc1OCc1cccc(Cl)c1,3,7,-9,7,.,6
O=C(Nc1nccs1)c1cc(-c2ccco2)nc2ccccc12,3,3,7,0,-1,14
O=C(c1ccc(Cl)c(S(=O)(=O)NCc2ccco2)c1)N1CCN(c2ccccc2F)CC1,41*,-26,-17,2,.,4
COc1cccc(C2NC(=O)NC(C)=C2C(=O)Nc2ccc(C)cc2)c1 (centres undefined),2,18,-2,3,1,2
CN(c1cccc(Cl)c1)S(=O)(=O)c1cccc(C(=O)Nc2nc3ccccc3[nH]2)c1,11,-64,-10,30*,41,27*
CCNc1nc2ccccc2[nH]1,1,6,3,-5,-4,1
Cc1cc(C(=O)COC(=O)CCc2nc3ccccc3s2)c(C)n1C,2,4,-10,6,0,5
SMILES,MT stabilizer,NPY1 pot ag,NPY-Y2 PAM-ag,NPY Y1 blocker,b-catenin transl,NPY-Y2 antag
CC(C)c1ccc(/C=N/NC(=O)c2ccccc2Cl)cc1,23*,-8,-23,11,-1,.
CCCC(NCC(O)COc1ccc(-c2ccccc2)cc1)c1ccccc1 (centres undefined),22*,-19,-18,2,-1,.
COc1ccc(-c2nnc3sc(CN4C(=O)c5ccccc5C4=O)nn23)cc1,.,.,.,.,1,.
O=C(/C=C/c1ccco1)NC(=S)Nc1cccc(-c2nc3ccccc3o2)c1,28*,-8,-22,6,54*,1
CS(=O)(=O)N1CCN(c2ccccc2NC(=S)NC(=O)c2cccs2)CC1,1,2,-13,-4,7,.
S=C(NCc1ccco1)N/N=C/c1ccccc1Cl,4,-3,-4,9,-2,7
COc1ccc(-n2nnnc2/C=C\Nc2ccccc2C(=O)c2ccccc2)cc1,21*,-18,-27,9,62*,4
COc1ccccc1CNCC(O)(c1ccc(Cl)cc1)c1ccc(Cl)cc1,3,-37,-5,21*,0,21*
O=c1cc(-c2ccccc2Cl)oc2c(NS(=O)(=O)c3cc(Cl)cc(Cl)c3O)ccc(O)c12,4,56*,41*,-5,.,2
Cc1ccc(/C=N/NC(=O)c2cc(-c3cccnc3)nc3ccccc23)cc1,7,-25,-31,8,83*,.
CN(Cc1ccccc1)C(=O)c1oc(=O)c2ccccc2c1-c1ccccc1,2,-2,-10,31*,-6,23*
COCCCNCC(O)COc1cccc2[nH]c(C)cc12 (centres undefined),2,108*,101*,-14,-2,.
O=S(=O)(c1cnc(Cl)c(Br)c1)N1CCN(c2ncccn2)CC1,.,-2,4,.,0,.
Cc1nc2ccc(NS(=O)(=O)c3c(C)c(C)cc(C)c3C)cc2s1,44*,-6,12,0,2,-1
O=C(Nc1ccccc1N1CCOCC1)c1ccc(Cl)c(S(=O)(=O)NCc2ccco2)c1,2,5,-7,1,-3,.
N#CC1(C#N)CC(C=O)=C(N)C1(C#N)CC(=O)C12CC3CC(CC(C3)C1)C2 (centres undefined),3,4,0,-4,-2,0
COc1cccc(C(=O)Nc2ccc(F)cc2F)c1,2,-2,4,4,.,6
O=C(NC1CCCCCCC1)C1c2ccccc2C(=O)N1Cc1cccs1 (centres undefined),2,-28,-2,33*,2,31*
CCOCCCNC(=O)c1cc2sc(Cl)cc2n1CC,14*,1,-5,7,.,2
Cc1ccc(-c2ccc(/C=N/O)o2)cc1[N+](=O)[O-],3,-7,11,-1,-2,.
Cc1ccc(C(=O)C[n+]2cc(-c3ccc(C)cc3)n3c2CCCCC3)cc1,2,-35,-10,79*,-1,32*
CC(=O)N(C)c1nc(N)n(-c2ccccc2)n1,3,15,-5,6,1,.
Cn1c(=O)c(C#N)c(-c2ccc(F)cc2)c2cc(C(=O)c3cc(Cl)cc(Cl)c3O)cnc21,.,58*,92*,.,3,.
